# Source: PubChem BioAssay
# Only a selection was taken, and hits are over-represented in it overall.
# YB-1 expression = inhibitors of YB-1 gene expression, primary screen, cell-based, fluorescence; U2OS, qRT-PCR YB-1 vs CDIP delta delta Cp, 16 h; active compounds read high; zero = DMSO, each unit about twofold; delta delta Cp (YB-1 minus CDIP) (no concentration beside the values); actives 0.37% (n = 30,000); AID 434959, 2010;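 active = delta delta Cp rounded down to an integer at or above 3, about 3 SD of DMSO wells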;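 also: higher means less YB-1 transcript or more CDIP transcript relative to DMSO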
# T cruzi HTS = inhibitors of intracellular Trypanosoma cruzi, primary screen, cell-based, plate reader, single point, set 2. activity score (inhibition), % at 5.01 µM. intracellular Trypanosoma cruzi in host cells. actives 4.9% (n = 22,000); in the data active = activity score above about 55%;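 also: parasites and compound incubated about four days before reading; 0% = median of neutral control wells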
# INS-1E rescue = protection of INS-1E cells from cytokine death, primary screen, ATP luminescence, single point; actives 0.1% (n = 20,000); INS-1E cytokine-induced death, 48 h; normalised: neutral wells 0, positive control 100; protection from cytokine-induced ATP loss, % at 10 µM;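 active = mean replicate protection from cytokine-induced ATP loss at least 50% and at least 75% of replicates each reaching 50%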
#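 Material: INS-1E rat cells; Quantity: 8000 cells/well; Buffer or medium: phenol-red-free RPMI with 5% fetal bovine serum; Probe or stimulus: cytokine cocktail of IFN-γ, TNF-α and IL-1β; Compound dosing: single test concentration per compound, delivered by pin transfer; Incubation: 48 h co-treatment, 10 min post-lysis read; Signal: CellTiter-Glo luminescence.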
# * marks the source's active call; other numbers are inactive results; ? = inconclusive; . = no result shown.
SMILES,YB-1 expression,T cruzi HTS,INS-1E rescue
CC1/C(=N/O)C[C@@H]2C[C@H]1C2(C)C (stereo partly drawn),-0.52,.,.
C[C@H](CO)N1C[C@H](C)[C@H](CN(C)S(C)(=O)=O)Oc2ncc(C#Cc3cccc(F)c3)cc2C1=O,-0.33,-6,.
C[C@@H]1CN([C@H](C)CO)C(=O)c2cccc(NC(=O)c3nc4ccccc4s3)c2O[C@H]1CN(C)CC1CCCCC1,-0.074,58*,-8
Cc1ccc(NC(=O)CC(c2ccccc2)c2ccccc2)cc1C,-0.03,.,.
C[C@H](CO)N1C[C@H](C)[C@@H](CN(C)C(=O)Nc2ccc(F)cc2)Oc2c(NC(=O)Nc3ccc(C(F)(F)F)cc3)cccc2C1=O,0.2,5,-8
C[C@H](CO)N1C[C@H](C)[C@H](CN(C)Cc2cccc(C(F)(F)F)c2)Oc2ncc(-c3ccc(F)cc3)cc2C1=O,0.35,59*,.
CC(C)=CCC/C(C)=C/CC/C(C)=C/CSc1ncn[nH]1,-0.51,.,.
CN(C)Cc1ccc(C(=O)Oc2ccc(C(C)(C)C)cc2)cc1,-0.42,.,.
Cc1oc2c(c1C(=O)NCCCn1ccnc1)C(=O)c1ccccc1C2=O,0.22,.,.
COc1ccc(NC(=O)Nc2cccc3c2O[C@H](CN(C)C(=O)Nc2c(C)noc2C)[C@H](C)CN([C@H](C)CO)C3=O)cc1,5.9*,-4,1
C[C@H]1CN([C@@H](C)CO)C(=O)Cc2cc(NC(=O)Nc3ccc(F)cc3)ccc2O[C@H]1CN(C)S(=O)(=O)c1cn(C)cn1,8.1*,-2,5
C[C@@H]1CN([C@@H](C)CO)C(=O)Cc2cc(NC(=O)Nc3cccc4ccccc34)ccc2O[C@@H]1CN(C)Cc1ccc(Oc2ccccc2)cc1,0.23,68*,-1
C[C@@H]1CN([C@@H](C)CO)C(=O)c2cc(NS(=O)(=O)c3ccccc3)ccc2O[C@@H]1CN(C)Cc1ccc(Cl)c(Cl)c1,-0.14,13,-29
C[C@H](CO)N1C[C@H](C)[C@H](CN(C)C(=O)Nc2cccc3ccccc23)Oc2c(NC(=O)Nc3ccc(C(F)(F)F)cc3)cccc2C1=O,0.19,66*,-14
COC(=O)[C@]1(Cc2ccc(O)c(CC=C(C)C)c2)OC(=O)C(=O)C1c1ccc(O)cc1 (stereo partly drawn),0.42,.,.
C[C@H]1CN([C@@H](C)CO)C(=O)c2cccc(NC(=O)c3ccncc3)c2O[C@H]1CN(C)Cc1ccc(-c2ccccc2)cc1,0.16,72*,-10
CC1(C)N=C(NS(=O)(=O)c2cc(C(F)(F)F)cc(C(F)(F)F)c2)N(c2ccccc2)O1,0.17,.,.
COc1ccc(CN(C)C[C@H]2Oc3ccc(NS(=O)(=O)c4ccc(F)cc4)cc3CC(=O)N([C@H](C)CO)C[C@H]2C)cc1,-0.0022,52,1
COc1ccc(S(=O)(=O)Nc2ccc3c(c2)CC(=O)N([C@H](C)CO)C[C@@H](C)[C@H](CN(C)Cc2ccc(Cl)c(Cl)c2)O3)cc1,-0.15,70*,-21
COc1ccc(-n2nc3ccc(NC(=O)c4ccc(-c5ccccc5)cc4)cc3n2)cc1,-0.76,.,.
CC(C)NC(=O)Nc1cccc2c1O[C@@H](CN(C)S(=O)(=O)c1cccs1)[C@H](C)CN([C@H](C)CO)C2=O,-0.12,-1,7
Oc1ccc(C=Nc2ccccc2)cc1,-0.17,.,.
O=C(N/N=C/c1ccc(N2CCCC2)cc1)c1ccccn1,-0.44,-2,-24
C[C@H](CO)N1C[C@H](C)[C@H](CN(C)C(=O)Nc2ccccc2)Oc2c(NC(=O)Nc3cccc4ccccc34)cccc2C1=O,0.037,63*,-22
Cc1ccc(S(=O)(=O)N(C)C[C@@H]2Oc3ncc(C#CCN(C)C)cc3C(=O)N([C@H](C)CO)C[C@@H]2C)cc1,0.06,23,.
SMILES,YB-1 expression,T cruzi HTS,INS-1E rescue
COc1cc(/C=N/NC(=O)c2cccc(C(=O)NO)c2)c([N+](=O)[O-])cc1OC,-0.075,-5,0
CCCN(C)C[C@@H]1Oc2ncc(-c3cc4ccccc4o3)cc2C(=O)N([C@H](C)CO)C[C@@H]1C,-0.26,?,.
C[C@H](CO)N1C[C@H](C)[C@H](CN(C)S(=O)(=O)c2ccc(F)cc2)Oc2ncc(C#Cc3ccccc3)cc2C1=O,-0.22,62*,.
C[C@H]1CN([C@@H](C)CO)C(=O)Cc2cc(NS(=O)(=O)c3cccs3)ccc2O[C@H]1CN(C)Cc1ccc(-c2ccccc2)cc1,-0.23,57*,-35
Cc1ccc(S(=O)(=O)Nc2ccc3c(c2)C(=O)N([C@H](C)CO)C[C@H](C)[C@@H](CN(C)Cc2ccc(-c4ccccc4)cc2)O3)cc1,-0.067,-23,-3
C[C@H]1CN([C@@H](C)CO)C(=O)c2cc(NS(=O)(=O)c3ccc(Cl)cc3)ccc2O[C@H]1CN(C)S(=O)(=O)c1ccc(Cl)cc1,-0.52,44*,.
COC(=O)CCCCCCC(=O)N/N=C/[C@@H](O)[C@H](O)[C@H](O)CO,-0.17,-19,5
C[C@@H]1CCCCO[C@H](CN(C)C(=O)CCCN(C)C)[C@@H](C)CN([C@H](C)CO)C(=O)c2cc(NC(=O)Nc3ccccc3)ccc2O1,-0.42,23,9
C[C@@H]1CN([C@H](C)CO)C(=O)c2cc(NS(=O)(=O)c3ccccc3)ccc2O[C@@H]1CN(C)Cc1ccc(-c2ccccc2)cc1,-0.37,66*,-28
C[C@H]1CN([C@@H](C)CO)C(=O)c2cccc(NC(=O)c3nc4ccccc4s3)c2O[C@H]1CN(C)Cc1ccc(-c2ccccc2)cc1,-0.74,23,-23
C[C@H](CO)N1C[C@H](C)[C@H](CN(C)Cc2ccc(C(=O)O)cc2)Oc2ccc(NC(=O)Nc3cccc4ccccc34)cc2CC1=O,-0.47,2,5
COc1ccc(NC(=O)N(C)C[C@H]2Oc3ccc(NC(=O)NC4CCCCC4)cc3CC(=O)N([C@@H](C)CO)C[C@H]2C)cc1,-0.099,6,1
O=C1O[C@@H](c2ccccc2)[C@@H](c2ccccc2)N2[C@@H](c3ccc(OCCO)cc3)[C@]3(C(=O)Nc4ccccc43)[C@@H](C(=O)N3CCCCCCC3)[C@H]12,-0.1,.,.
C[C@@H]1CN([C@H](C)CO)C(=O)c2cccc(NC(=O)c3nc4ccccc4s3)c2O[C@H]1CN(C)Cc1ccc(Cl)c(Cl)c1,0.18,51,-60
C[C@H](CO)N1C[C@H](C)[C@H](CN(C)C(=O)Nc2ccc3c(c2)OCO3)Oc2ncc(C#Cc3ccccc3)cc2C1=O,-0.16,69*,.
C[C@H]1CN([C@@H](C)CO)C(=O)Cc2cc(NC(=O)Nc3cccc4ccccc34)ccc2O[C@@H]1CN(C)Cc1ccc(-c2ccccc2)cc1,0.64,58*,-7
CC(C)=CCC/C(C)=C/CCC1(C)Oc2c(c(O)cc3c2CN(C(CCC(=O)O)C(=O)O)C3=O)CC1O (stereo not drawn),1.5,.,.
C[C@H](CO)N1C[C@H](C)[C@H](CN(C)Cc2ccc(Oc3ccccc3)cc2)Oc2c(NC(=O)Nc3ccc(F)cc3)cccc2C1=O,-0.48,-13,-9
C[C@H]1CN([C@@H](C)CO)C(=O)Cc2cc(NC(=O)Nc3ccc(C(F)(F)F)cc3)ccc2O[C@H]1CN(C)Cc1ccc2c(c1)OCO2,0.18,60*,-24
